M4 antag = blocks acetylcholine activation of human M4 receptor. P08173. CHO-hM4 cells, ACh EC80, Fluo-8 calcium fluorescence. inhibition, % at 3 µM. 360,000 tested, 0.73% active. AID 624125;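 active = inhibition above its plate's cutoff, the mean inhibition of sample wells plus 3 SD, cut at about 27% in these data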;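 also: 0% = acetylcholine EC80 with DMSO and 100% = DMSO without agonist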
Target sequence (P08173 whole entry, looked up): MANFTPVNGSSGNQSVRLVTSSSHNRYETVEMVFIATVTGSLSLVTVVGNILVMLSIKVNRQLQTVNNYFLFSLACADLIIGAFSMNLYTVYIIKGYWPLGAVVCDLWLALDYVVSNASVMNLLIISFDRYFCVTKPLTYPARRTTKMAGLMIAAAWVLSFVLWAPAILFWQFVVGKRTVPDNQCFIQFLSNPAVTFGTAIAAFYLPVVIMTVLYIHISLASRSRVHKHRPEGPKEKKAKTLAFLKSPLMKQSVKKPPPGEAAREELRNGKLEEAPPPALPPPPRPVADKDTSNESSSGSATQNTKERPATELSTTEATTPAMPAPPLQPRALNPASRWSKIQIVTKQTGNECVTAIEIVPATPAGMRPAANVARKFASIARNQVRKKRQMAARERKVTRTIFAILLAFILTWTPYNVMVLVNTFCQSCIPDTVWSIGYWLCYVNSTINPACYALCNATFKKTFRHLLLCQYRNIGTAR
OXTR potentiator = human OXTR potentiation; CHO-OTR cells, Fluo-8 calcium fluorescence, potentiator mode; 0% = oxytocin EC15, 100% = EC100; 320,000 tested, 0.061% active; activation, % at 3 µM; AID 2445;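 active = activation above that plate's cutoff, the mean activation of tested compounds plus 3 SD, cut at about 6.6% in these data, passing the limit was not always enough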;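 also: 100% uses oxytocin at 75 nM as the full agonist control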
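assay system = CHO-OTR cells, human receptor | schedule = compound 6 min at room temperature before oxytocin, 100 s read | detection = Fluo-8 intracellular calcium fluorescence, ex 470-495, em 515-575 nm | evaluation = normalized max/min fluorescence ratio, % activation | control set = EC15 oxytocin alone as 0%, 75 nM oxytocin (EC100) as 100%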
OXTR ag = agonists of human oxytocin receptor; CHO-OTR cells, Fluo-8 calcium fluorescence; normalized: DMSO 0%, oxytocin 100%; P30559; activation, % at 3 µM; 320,000 tested, 0.32% active;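 active = activation above the mean of all tested compounds plus 3 SD, cutoff set per screening run, cut at about 20% in these data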;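 also: peak over basal fluorescence ratio from a 100 s FLIPR kinetic read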
CHRM4 PAM = positive allosteric modulators of human muscarinic M4 receptor | P08173 | CHO-K1 hM4/Gqi5, Fluo-8 calcium fluorescence, ACh EC20; 0% = ACh EC20, 100% = maximal ACh | activation, % at 3 µM | 360,000 tested, 0.4% active;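 active = activation above its plate's cutoff, the mean activation of sample wells plus 3 SD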
V1aR counter = counter-screen for oxytocin receptor agonists: human V1a receptor agonists; 320,000 tested, 0.25% active; P37288; activation, % at 3 µM; CHO-V1R cells, Fluo-8 calcium fluorescence, agonist mode; 0% DMSO, 100% 3 nM vasopressin;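 active = activation above the mean activation of all tested compounds plus 3 SD, per screening run, cut at about 20% in these data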;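 also: signal is peak over basal fluorescence ratio across a 100 second FLIPR read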
M4 ag = CHRM4 agonism in calcium assay | P08173 | CHO-K1 hM4/Gqi5, Fluo-8 calcium fluorescence; vehicle 0%, full acetylcholine response 100% | activation, % at 3 µM | 360,000 tested, 0.14% active;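 active = activation above the run mean over all test wells plus 3 SD, cut at about 32% in these data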;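 also: peak over basal fluorescence ratio per well then scaled between controls; 0% = DMSO wells and 100% = acetylcholine at EC100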
An asterisk follows results filed as active; · = no result given; ! = repeats disagree. The list is not random: actives were taken first. Their share in the collection is about 1.5%.

SMILES	M4 antag	OXTR potentiator	OXTR ag	CHRM4 PAM	V1aR counter	M4 ag
CC(C)C[C@H]1CNC(=S)N1CC1CCN(CCC23CC4CC(CC(C4)C2)C3)CC1	67*	·	·	-16	·	3
COc1ccc(OC)c(NC(=O)c2ccc(-c3csc(C)n3)cc2)c1	-3	-11	-2	5	0	1
Cc1cc(/C=C(\C#N)c2nc3ccccc3[nH]2)c(C)n1C	1	-8	1	11	0	2
CN(C)CCOC(c1ccccc1)c1ccccc1 (tested in a mixture with another compound)	37*	-6	1	-17	1	1
O=C(O)c1cc(-c2ccc(Cl)cc2)n(-c2ccc(F)cc2)n1	6	0	3	-2	0	0
COc1ccccc1NS(=O)(=O)c1ccc(C(=O)N2CCCC(C(F)(F)F)C2)cc1 (stereo unspecified)	-1	-12	5	4	6	5
Cc1cccc(C)c1C(=NCCCN(C)C)c1ccccc1	38*	-3	2	-18	2	2
Cc1cccc(NC(=O)CCS(=O)(=O)c2ccc3nc(C)sc3c2)c1	-6	·	·	9	·	2
O=C1c2ccccc2C(c2nnnn2Cc2ccccc2)N1Cc1cccs1 (stereo unspecified)	4	·	·	4	·	2
COc1ccc(F)cc1S(=O)(=O)n1nnc2ccccc21	-18	1	1	22*	1	1
O=C(NCc1cccnc1)c1cc(C2CCCCN2S(=O)(=O)c2cccc3cccnc23)on1 (stereo unspecified)	-3	·	·	-6	·	0
C1CC2CN(c3nc4nonc4nc3N3CCSCC3)CCN2C1 (stereo unspecified)	9	-19	-1	-10	1	1
CC(C)C[C@H]1COc2cc(N3CCC[C@@H]3CO)ccc2S(=O)(=O)N1	-21	·	·	11	·	16
C=C1C(=O)C23C(O)C1CCC2C12CCCC(C)(COC(C)=O)C1C(O)C3(O)OC2 (stereo unspecified)	42*	·	·	-7	·	3
C=CCc1c(C)nc(-c2ccccc2)nc1N/N=C(\C)c1ccccc1	35*	-7	-1	-9	-1	-1
CCOC(=O)C1CCN(S(=O)(=O)c2ccc(OC)c(C(=O)N3CCCCC3)c2)CC1	9	-2	0	-2	0	1
CC1(c2ccc(Cl)cc2)NC(=O)N(CC(=O)N2CCc3ccccc32)C1=O (stereo unspecified)	-7	-13	40*	-1	28*	38*
NC(=O)CC(NC(=O)c1ccccc1)c1ccc(NCCc2ccc(F)cc2)c([N+](=O)[O-])c1 (stereo unspecified)	-2	-8	0	-2	0	2
O=C1Nc2cnc(Cl)nc2Nc2ccccc21	0	·	·	-2	·	0
COC(c1ccccc1)c1nnc(CCC(=O)N2CCN(Cc3cccs3)CC2)o1 (stereo unspecified)	1	-3	-1	-1	0	2
CN(C)CCOC(c1ccccc1)c1ccccc1	32*!	2	2	-18	1	1
O=C(CNS(=O)(=O)c1cccs1)N1CCN(c2ccccc2F)CC1	-36	-7	1	17*	4	6
C(=N\Nc1nc(N2CCCC2)nc(N2CCCC2)n1)/c1ccccc1OCc1ccccc1	-10	-24	-2	9	0	1
CCCn1c(=N)n(CCOc2ccc(OC)cc2)c2ccccc21	0	-8	1	3	1	3
Cc1cc(/C=C2/C(=O)N(C)C(=S)N2C)ccc1N1CCCC1	2	-21	23*	4	29*	4
SMILES	M4 antag	OXTR potentiator	OXTR ag	CHRM4 PAM	V1aR counter	M4 ag
Cc1nn(CC(=O)NCCCc2ccccc2)c(=O)c2cc3occc3n12	-23	0	0	15	0	0
C#CCNC(=O)c1ccc(OCc2ccccc2)cc1Cl	-5	3	0	-1	0	2
CC(C)(C)c1cc(O)c(C(C)(C)C)cc1O	·	-26	71*	·	48*	·
COc1cc(/C=C(\C#N)c2nc3ccccc3n2C)cc(OC)c1O	-9	-5	26*	7	29*	6
Cc1ccc(F)c(C(=O)N2CCCC(C)(C(=O)NS(=O)(=O)C3CC3)C2)c1F (stereo unspecified)	-2	·	·	3	·	0
CCCC1NC(=O)c2cc3ccccc3cc2-n2c1nc1cc(F)ccc1c2=O (stereo unspecified)	-9	·	·	-1	·	9
CC(=O)Nc1cccc(NC(=O)CSc2ncc(-c3ccc(Cl)cc3)n2Cc2ccco2)c1	29*	-23	13	-15	11	18
CCCN1C(=O)/C(=C/c2ccc(N3CCCC3)c(C)c2)NC1=S	54*	-24	112*	-19	113*	77*
CN(C)c1ccc(CNC(=O)CN(C)S(=O)(=O)c2ccc3c(c2)c(=O)n(C)c(=O)n3C)cc1	0	-2	2	17*	0	1
COC(=O)c1ccc(-c2nc(O)c3cnccn23)cc1	-3	-2	1	3	0	34*
NC(=S)NNC(=O)C12CC3CC(CC(C3)C1)C2	10	-17	34*	-9	23*	42*
Cn1cccc1C(=O)OCC(=O)N1CCc2ccccc2C1	-17	·	·	0	·	1
Cc1cccc(C)c1NC(=O)NC1(C(=O)NCc2ccncc2)CCCCC1	11	2	1	-4	0	1
O=C(Cc1ccc(Cl)cc1)Nc1cccnc1	-8	1	1	28*	1	1
COc1cc(C=O)ccc1OCCCOc1ccccc1[N+](=O)[O-]	1	-7	1	-3	4	8
CCOC(=O)C1=c2/c(=C/c3ccncc3)c(N)c(C(=O)OC)n2C(=O)C(c2ccncc2)S1 (stereo unspecified)	7	3	-1	-2	0	1
O=c1c2cccnc2n(-c2ccccc2)n1Cc1ccc(Cl)cc1	-2	5	2	22*	0	0
CCCNC(=O)C(Cc1ccc(C(F)(F)P(=O)(OCC)OCC)cc1)NC(=O)c1ccc(C#N)cc1 (stereo unspecified)	7	9	-1	4	0	0
O=S(=O)(NCC1CCCO1)c1ccc(Cl)cc1 (stereo unspecified)	8	3	2	3	1	1
COc1ccc(C(=O)CSc2nnc(CNc3ccc(F)cc3)o2)cc1	4	-13	8	-1	8	7
CCc1nnc(NC(=O)c2cc(-c3ccccn3)nc3ccccc23)s1	-2	2	-1	19*	0	1
CCc1nc2ccc(C(=O)N(CC)CCN(C)C)cn2c1N(C)CCCc1ccccc1	27*	·	·	-15	·	1
Cc1[nH]c2ccccc2c1C(=O)C(=O)NCc1nnnn1-c1ccc(F)cc1	4	·	·	1	·	3
Cn1c(C(=O)NC2CC2)cc2c(=O)n(C)c3ccccc3c21	5	5	-1	31*	0	25

Screens deposited in PubChem BioAssay by The Scripps Research Institute Molecular Screening Center.
